SIRT5 inh = blocks human SIRT5 desuccinylation of peptide. Q9NXA8. Purified SirT5, succinyl-peptide AMC, trypsin-coupled fluorescence. inhibition, % at 15 µM. 330,000 tested, 1.1% active; in the data active = inhibition above about 15%
Target sequence (Q9NXA8 whole entry, looked up): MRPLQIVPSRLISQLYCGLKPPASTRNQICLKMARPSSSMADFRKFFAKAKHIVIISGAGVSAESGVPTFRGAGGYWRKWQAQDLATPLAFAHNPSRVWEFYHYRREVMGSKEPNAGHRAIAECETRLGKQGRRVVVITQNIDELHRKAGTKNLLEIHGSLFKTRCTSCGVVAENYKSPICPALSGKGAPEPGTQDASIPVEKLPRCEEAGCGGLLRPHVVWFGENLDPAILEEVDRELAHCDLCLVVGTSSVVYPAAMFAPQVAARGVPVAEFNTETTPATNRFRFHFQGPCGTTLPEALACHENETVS
DENV2 CPE rescue = DENV2-induced cell death inhibition; DENV2-infected cells, cytopathic effect rescue, plate reader; CPE inhibition, % at 9.99 µM; 350,000 tested, 1.7% active; AID 651640; in the data active = CPE inhibition above about 20%, passing the limit was not always enough; tested in BHK-21 cells;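 note: 0% = median of neutral control wells and 100% = median of positive control wells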
Statin myotox sup = suppressors of simvastatin-induced myotoxicity in C2C12 myotubes | rescue of ATP level, % at 7.49 µM | ATP luminescence, 48 h; scaled: DMSO 0, geranylgeraniol control 100 | AID 602340 | 330,000 tested, 0.78% active;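 active = mean ATP rescue above about 67%, or every replicate alone reaching that limit, limit read from the data, passing the limit was not always enough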;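 note: myotubes were challenged with 10 µM simvastatin during compound exposure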
S100A4 MyoIIA = S100A4-myosin IIA interaction inhibition. P26447. inhibition, % at 10.7 µM. S100A4/TAMRA-MyoIIA peptide fluorescence polarization. 360,000 tested, 0.14% active;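 active = mean inhibition of at least 70% across replicates, with every replicate also reaching that level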
Target sequence (P26447 whole entry, looked up): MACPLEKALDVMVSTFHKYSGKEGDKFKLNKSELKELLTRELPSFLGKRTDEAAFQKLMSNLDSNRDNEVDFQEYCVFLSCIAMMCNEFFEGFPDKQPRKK
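assay system = human S100A4 monomer with TAMRA-labelled myosin IIA peptide | also added = labelled myosin peptide probe, 5 nM | incubation = 5 min between mix addition and reading | control set = DMSO and TFP controls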
PGC1a acetyl inh = lowers PGC1a acetylation signal in U2OS cells; 350,000 tested, 0.17% active; AID 651687; AlphaScreen anti-acetyl-lysine; with virally co-expressed GCN5 acetyltransferase; inhibition, % at 15.6 µM;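 active = every replicate shows inhibition of at least 40%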;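 note: 0% = neutral control wells and 100% = positive control wells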
* = called active by the depositor; ? = inconclusive; · = no result given. Compounds with a hit are over-represented: about 2.9% of the library has one in this group of screens.

SMILES | SIRT5 inh | DENV2 CPE rescue | Statin myotox sup | S100A4 MyoIIA | PGC1a acetyl inh
COc1ccc(NC(=O)COc2cccc3c2CCN(Cc2cccnc2)C3=O)cc1 | 16.8* | ? | 1.1 | -1.5 | ·
CCOc1ccc(C(=O)Cc2ccc3oc(C(=O)O)cc3c2)c(O)c1 | · | · | 2.2 | · | 17.3
Cn1ccnc1C(OC(=O)c1ccccc1)C(F)(F)F (centres undefined) | 15.3* | -6.3 | -1.4 | -1.9 | 3.6
CCCNC(=O)N(C)C[C@H]1Oc2cc(-c3cncnc3)ccc2S(=O)(=O)N([C@H](C)CO)C[C@H]1C | -10.2 | 7.0 | 6.4 | 17.7 | 2.4
C[C@@H]1CN([C@H](C)CO)S(=O)(=O)c2ccc(C#C[C@@H](C)O)cc2O[C@H]1CN(C)Cc1ccccn1 | 0.4 | 30.5* | 0.2 | 0.3 | 5.6
CCOC(=O)CN1CC23C=CC(O2)C(C(=O)NC2CCCCC2)C3C1=O (centres undefined) | · | · | 107.5* | · | 15.5
C[C@@H]1CCCCO[C@H](CN(C)C(=O)Cc2ccccc2)[C@@H](C)CN([C@@H](C)CO)C(=O)c2cc(NS(=O)(=O)c3cn(C)cn3)ccc2O1 | 1.4 | 31.4* | ? | 10.1 | 0.2
OCC[C@H]1C[C@@H](O)[C@H](O)[C@@]2(Cc3ccccc3CCO2)O1 | -0.1 | 22.9* | -4.0 | -4.0 | ·
CCOC(=O)c1cnc2ccc(OCC)cc2c1N1CCN(c2ccccc2)CC1 | · | · | 80.7* | · | -24.1
CC(C)NC(=O)N(C)C[C@@H]1Oc2ccc(NC(=O)c3ccncc3)cc2CC(=O)N([C@@H](C)CO)C[C@H]1C | 1.1 | 3.7 | 5.3 | 7.5 | -3.5
CCCNC(=O)N1CC2(CCN(CC3CCCCC3)CC2)c2c([nH]c3cc(OC)ccc23)[C@H]1CO | · | ? | · | 1.8 | -20.3
Cc1c(C(=O)N2CCc3ccccc32)oc2c1C(=O)CC(C)(C)C2 | · | · | 112.1* | · | -3.7
COc1ccc2c3c(n(C)c2c1)[C@H](CO)N(C(=O)c1ccc(F)cc1)CC31CN(C)C1 | · | -12.4 | · | -3.0 | 4.0
O=C(C[C@H]1C[C@@H]2c3cc(NC(=O)C4CCC4)ccc3O[C@@H]2[C@@H](CO)O1)NCc1cc(F)ccc1F | 5.3 | -3.2 | 3.3 | -63.6 | 2.0
COc1cccc(C(=O)Nc2ccc3c(c2)OC[C@@H](C)NC[C@@H](C)[C@@H](OC)CN(C)C3=O)c1 | 1.2 | -0.2 | 9.2 | -8.1 | -3.4
COc1ccccc1C=NNC(=O)c1ccccc1OCCOc1ccccc1 | -2.6 | 75.2* | 3.7 | -1.8 | -12.0
Cc1cc(-c2nc3ncccc3o2)ccc1NC(=O)c1ccc([N+](=O)[O-])o1 | 4.6 | 6.2 | -16.4 | 2.7 | -9.7
COCCNC(=S)N(C)[C@H]1C[C@H]2c3[nH]c4ccccc4c3CCN2C(=O)[C@H]1[C@H](C)O | -4.9 | 5.4 | · | 3.1 | ·
COc1ccc(S(=O)(=O)N(C)C[C@@H]2Oc3ccc(NC(=O)NC4CCCCC4)cc3C(=O)N([C@H](C)CO)C[C@H]2C)cc1 | 0.1 | 1.3 | 10.8 | -5.0 | 10.7
CCn1cnc2c(Nc3cc(F)cc(F)c3)nc(C#N)nc21 | 0.2 | -0.5 | -16.3 | -1.3 | 10.2
